The results in this text go back to ChEMBL document CHEMBL1144907, “Novel sst(4)-selective somatostatin (SRIF) agonists. 3. Analogues amenable to radiolabeling” (J Med Chem, 2003).

In experiment [1] the target is Somatostatin receptor type 2 (Homo sapiens, UniProt P30874). As to the kind of experiment: Binding affinity towards human somatostatin receptor type 2 using [125I][Leu8,D-Trp22,Tyr25]SRIF-28 as radioligand. A digest of the protocol: (§1)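 Receptor autoradiography on 20-µm cryostat sections of pellets of cells stably expressing the cloned human receptor. Cell hosts: sst1 CHO-K1, sst2 CCL39, sst3 CCL39, sst5 CHO-K1. Sections were incubated with radioligand at 30 000 cpm/100 µL and displaced by unlabeled peptide from 0.1 to 1000 nM. SRIF-28 was run in parallel as control. IC50 was obtained by computer-assisted image quantification against calibrated isotope tissue standards.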
Chain of Somatostatin receptor type 2 (P30874 whole entry): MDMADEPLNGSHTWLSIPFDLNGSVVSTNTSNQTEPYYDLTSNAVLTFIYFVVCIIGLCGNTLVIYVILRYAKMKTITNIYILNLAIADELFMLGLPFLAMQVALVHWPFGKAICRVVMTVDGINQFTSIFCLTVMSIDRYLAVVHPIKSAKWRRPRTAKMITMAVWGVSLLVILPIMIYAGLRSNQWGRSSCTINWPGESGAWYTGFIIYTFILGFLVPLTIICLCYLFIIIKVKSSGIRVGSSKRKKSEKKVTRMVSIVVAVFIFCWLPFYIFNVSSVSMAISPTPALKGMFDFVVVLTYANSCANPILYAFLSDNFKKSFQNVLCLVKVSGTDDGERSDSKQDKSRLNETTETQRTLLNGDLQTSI

The target in experiment [2] is Somatostatin receptor type 5 (Homo sapiens, UniProt P35346). The experiment in a line: Binding affinity towards human somatostatin receptor type 5 using [125I][Leu8,D-Trp22,Tyr25]SRIF-28 as radioligand. The method in brief:
as §1

Experiment [3] deals with Somatostatin receptor type 1 (Homo sapiens, UniProt P30872). The experiment in a line: Binding affinity towards human somatostatin receptor type 1 using [125I][Leu8,D-Trp22,Tyr25]SRIF-28 as radioligand. The method in brief: as §1
Chain of Somatostatin receptor type 1 (P30872 whole entry): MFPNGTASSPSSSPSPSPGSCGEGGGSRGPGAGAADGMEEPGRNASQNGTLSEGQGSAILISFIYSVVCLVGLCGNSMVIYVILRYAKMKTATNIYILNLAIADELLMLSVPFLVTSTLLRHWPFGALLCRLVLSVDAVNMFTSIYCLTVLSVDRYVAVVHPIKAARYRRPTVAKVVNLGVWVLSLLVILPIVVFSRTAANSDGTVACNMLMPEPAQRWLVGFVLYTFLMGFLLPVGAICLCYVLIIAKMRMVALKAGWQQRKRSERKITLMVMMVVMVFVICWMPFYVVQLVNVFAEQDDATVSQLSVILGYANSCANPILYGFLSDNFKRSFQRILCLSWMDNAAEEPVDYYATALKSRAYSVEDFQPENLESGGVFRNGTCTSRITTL
Experiment [4] has as its target Somatostatin receptor type 3 (Homo sapiens, UniProt P32745). As to the kind of experiment: Binding affinity towards human somatostatin receptor type 3 using [125I][Leu8,D-Trp22,Tyr25]SRIF-28 as radioligand. The method in brief:
as §1

In experiment [5] the target is Somatostatin receptor type 4 (Homo sapiens, UniProt P31391). The experiment in a line: Binding affinity towards human somatostatin receptor type 4 using [125I][Leu8,D-Trp22,Tyr25]SRIF-28 as radioligand.
Chain of Somatostatin receptor type 4 (P31391 whole entry): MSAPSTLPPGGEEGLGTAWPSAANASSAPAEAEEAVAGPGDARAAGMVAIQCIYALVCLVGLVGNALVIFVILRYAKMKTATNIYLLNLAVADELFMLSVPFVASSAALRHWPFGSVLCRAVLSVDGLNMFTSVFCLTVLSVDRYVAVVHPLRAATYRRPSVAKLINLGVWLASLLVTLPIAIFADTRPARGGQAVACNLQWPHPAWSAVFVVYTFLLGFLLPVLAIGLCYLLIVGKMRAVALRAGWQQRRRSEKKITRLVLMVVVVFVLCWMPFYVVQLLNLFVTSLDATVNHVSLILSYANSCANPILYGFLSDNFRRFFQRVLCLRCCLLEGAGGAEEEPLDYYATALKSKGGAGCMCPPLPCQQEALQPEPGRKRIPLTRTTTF

Chain of Somatostatin receptor type 3 (P32745 whole entry): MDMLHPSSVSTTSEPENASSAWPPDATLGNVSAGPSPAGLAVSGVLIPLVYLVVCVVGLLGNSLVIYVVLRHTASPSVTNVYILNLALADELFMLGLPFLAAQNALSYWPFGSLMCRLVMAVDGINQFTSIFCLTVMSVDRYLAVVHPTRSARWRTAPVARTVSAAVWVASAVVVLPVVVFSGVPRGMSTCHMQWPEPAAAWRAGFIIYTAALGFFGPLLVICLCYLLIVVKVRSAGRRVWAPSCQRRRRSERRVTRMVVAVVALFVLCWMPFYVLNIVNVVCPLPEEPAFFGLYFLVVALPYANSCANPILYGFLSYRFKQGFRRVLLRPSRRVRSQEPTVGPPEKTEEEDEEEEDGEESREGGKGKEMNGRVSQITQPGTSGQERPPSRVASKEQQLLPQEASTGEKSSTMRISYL
Chain of Somatostatin receptor type 5 (P35346 whole entry): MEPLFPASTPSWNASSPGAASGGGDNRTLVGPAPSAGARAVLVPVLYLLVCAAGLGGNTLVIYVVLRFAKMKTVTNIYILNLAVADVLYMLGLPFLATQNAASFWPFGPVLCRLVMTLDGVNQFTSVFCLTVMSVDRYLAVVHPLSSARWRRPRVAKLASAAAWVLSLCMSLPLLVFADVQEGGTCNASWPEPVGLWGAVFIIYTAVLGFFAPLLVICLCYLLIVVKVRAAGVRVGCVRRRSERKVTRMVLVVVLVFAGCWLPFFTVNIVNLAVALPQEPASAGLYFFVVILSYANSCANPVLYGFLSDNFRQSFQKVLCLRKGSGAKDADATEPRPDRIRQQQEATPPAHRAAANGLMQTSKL

Take `C[C@@H](O)[C@@H]1NC(=O)[C@H](CCCCN)NC(=O)[C@@H](Cc2c[nH]c3ccccc23)NC(=O)[C@H](Cc2ccccc2)NC(=O)[C@H](Cc2ccccc2)NC(=O)[C@@H](N)CSSC[C@@H](C(=O)O)NC(=O)[C@H](Cc2ccc(O)cc2)NC1=O` (stereo in doubt): the half-inhibitory concentration (IC50) – broadly, the concentration needed to halve the response being measured – in experiment [1] was determined as 0.0155 µM; in experiment [2], 0.0048 µM; in experiment [3], 0.0103 µM; in experiment [4], 0.0082 µM; in experiment [5], 0.00051 µM.
On the same counts, the results for `C[C@@H]1NC(=O)[C@H](Cc2ccccc2)NC(=O)[C@@H](NC(=O)[C@@H](N)Cc2ccc(O)c(I)c2)CSSC[C@@H](C(=O)O)NC(=O)[C@H](Cc2ccccc2)NC(=O)[C@H]([C@@H](C)O)NC(=O)[C@H](CCCCN)NC(=O)[C@H](Cc2c[nH]c3ccccc23)NC1=O` are above 1 µM, above 1 µM, above 1 µM, 1.02 µM and 0.0035 µM.
